# Assay results pooled from the literature.
# Lines come from different studies, so protocols differ.
# Target: Mitogen-activated protein kinase kinase kinase kinase 3 (MAP4K3, Homo sapiens, UniProt Q8IVH8)
# One construct used (Q8IVH8 1-894): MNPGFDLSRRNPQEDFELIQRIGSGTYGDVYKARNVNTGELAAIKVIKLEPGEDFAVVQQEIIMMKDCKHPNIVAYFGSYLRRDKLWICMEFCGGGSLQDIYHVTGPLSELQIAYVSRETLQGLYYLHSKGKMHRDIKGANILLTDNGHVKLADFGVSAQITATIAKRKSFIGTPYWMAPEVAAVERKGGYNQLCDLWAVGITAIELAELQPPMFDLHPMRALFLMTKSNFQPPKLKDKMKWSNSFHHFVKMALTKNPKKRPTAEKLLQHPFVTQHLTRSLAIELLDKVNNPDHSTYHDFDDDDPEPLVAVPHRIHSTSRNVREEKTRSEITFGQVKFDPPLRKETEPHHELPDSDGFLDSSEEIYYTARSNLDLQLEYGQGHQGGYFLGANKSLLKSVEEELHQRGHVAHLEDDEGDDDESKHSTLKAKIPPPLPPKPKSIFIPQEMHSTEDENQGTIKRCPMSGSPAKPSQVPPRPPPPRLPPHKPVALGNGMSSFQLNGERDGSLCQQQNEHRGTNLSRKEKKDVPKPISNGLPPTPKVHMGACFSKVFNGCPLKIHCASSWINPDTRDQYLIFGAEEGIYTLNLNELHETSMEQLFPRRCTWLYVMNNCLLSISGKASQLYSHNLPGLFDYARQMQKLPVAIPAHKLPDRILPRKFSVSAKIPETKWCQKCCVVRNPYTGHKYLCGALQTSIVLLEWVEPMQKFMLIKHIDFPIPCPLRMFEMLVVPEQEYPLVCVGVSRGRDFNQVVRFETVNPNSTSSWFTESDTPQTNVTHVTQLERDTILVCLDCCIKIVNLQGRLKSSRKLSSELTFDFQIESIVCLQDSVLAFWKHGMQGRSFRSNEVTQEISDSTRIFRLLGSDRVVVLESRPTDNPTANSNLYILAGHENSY
Compound,test,conditions,remaining binding
CN(c1nccc(-c2cnn3ncccc23)n1)C1CC1,binding,1 µM,100%
Nc1c(C(=O)NCc2ccc(C(=O)NCCCC3CCCCC3)cc2)cnn1-c1ccccc1,"cell-free assay, competition with immobilised ligand",0.1 µM,100%
O=C(c1ccc(Nc2ncc(Cl)c(-c3ccc(Cl)s3)n2)cc1)N1CCC(N2CCCC2)CC1,"binding, competition with immobilised ligand",1 µM,50%
COc1cnc(Nc2cccc(S(N)(=O)=O)c2)nc1N1CCN(c2ccccc2)CC1,"binding, competition with immobilised ligand",1 µM,98%
N[C@H]1CCN(c2nccc(-c3cnn4ncccc34)n2)C1,binding,1 µM,100%
O=C(c1ccc(Nc2nccc(-c3cc4ccccc4s3)n2)cc1)N1CCC(N2CCCC2)CC1,"binding, competition with immobilised ligand",1 µM,93%
CN(C)c1ncc(F)c(-c2cnn3ncccc23)n1,binding,1 µM,100%
O=C(NCC1CCOCC1)c1n[nH]cc1NC(=O)c1c(F)cccc1F,"binding, competition with immobilised ligand",1 µM,82%
COc1ncc2cc3ccccc3nc2c1C#N,"cell-free assay, competition with immobilised ligand",5 µM,100%
O=C(NCCCN1CCOCC1)c1ccc(Nc2ncc(Cl)c(-c3ccc(Cl)s3)n2)cc1,"binding, competition with immobilised ligand",1 µM,38%
O=C(Nc1cccnn1)N1CC(C/C=C/c2cncc(Oc3ccc(C(F)(F)F)cn3)n2)C1,"cell-free assay, competition with immobilised ligand",1 µM,100%
F[C@@H]1CCN(c2nccc(-c3cnn4ncccc34)n2)C1,binding,1 µM,100%
CCS(=O)(=O)c1cc2cc(C[C@@](O)(CC(C)(C)c3ccc(F)cc3C(N)=O)C(F)(F)F)[nH]c2cn1,"cell-free assay, competition with immobilised ligand",1 µM,82%
CN(CCCC(F)(F)F)c1nccc(-c2cnn3ncccc23)n1,binding,1 µM,100%
O=C(Nc1cccnn1)N1CCC(=Cc2cccc(Oc3ccc(C(F)(F)F)cn3)c2)CC1,"cell-free assay, competition with immobilised ligand",1 µM,100%
CN(C)c1nccc(-c2cnn3ncccc23)n1,binding,1 µM,100%
O=C(O)c1cc(-c2ccc(C3CCNCC3)cc2)c2ccc(-c3ccc(C(F)(F)F)cc3)cc2c1,"cell-free assay, competition with immobilised ligand",1 µM,100%
COc1cnc(Nc2cccc(S(N)(=O)=O)c2)nc1N1CCN(c2ccccc2)C(=O)C1,"binding, competition with immobilised ligand",1 µM,95%
CN([C@@H]1CCc2c(CC(=O)O)c3cc(S(C)(=O)=O)ccc3n2C1)S(=O)(=O)c1ccc(F)cc1,"cell-free assay, competition with immobilised ligand",1 µM,100%
Nc1ncc2c(n1)-c1c([nH]c3ccc(C#CC4CC4)cc13)CCCC2,"binding, competition with immobilised ligand",1 µM,87%
